Laboratory results reported in ChEMBL document CHEMBL1150578, “Potent antiviral potamogetonyde and potamogetonol, new furanoid labdane diterpenes from Potamogeton malaianus” (J Nat Prod, 2001).
Converted amounts (≈) assume the structure as drawn.

Key:
[1] = Cytotoxicity against Spodoptera frugiperda Sf9 cells after 24 hrs by MTT assay; assay type: functional, cell-based; conditions: Sf9, 24 h
How it was run: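 Seeded 4 × 10^3 cells/well and left 48 h to attach. Exposed 24 h to 1:2 serial dilutions from 200 to 1.56 µg/mL (top dose in 1% DMSO) with penicillin/streptomycin. Then 24 h recovery in fresh medium. MTT 4 h, formazan dissolved in DMSO/glycine buffer pH 10.5, OD 570 nm. Four wells per point; IC50 by metabolic competence.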

Vero = assay: Cytotoxicity against african green monkey Vero cells by SRB assay; assay type: cell-based; conditions: Chlorocebus sabaeus
KB = assay: Cytotoxicity against human KB cells by SRB assay; assay type: functional, cell-based
[2] = Cytotoxicity against Aedes albopictus C6/36 cells after 24 hrs by MTT assay; assay type: functional, cell-based; conditions: C6/36, 24 h
How it was run: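 C6/36 cells in MEM with 10% FCS and 1.1 g/L Na2CO3, at 28 °C, antibiotic-free stock. Seeded 1.6 × 10^4 cells/well and left 48 h to attach. Exposed 24 h to 1:2 serial dilutions from 200 to 1.56 µg/mL (top dose in 1% DMSO) with penicillin/streptomycin. Then 24 h recovery in fresh medium. MTT 4 h, formazan dissolved in DMSO/glycine buffer pH 10.5, OD 570 nm. Four wells per point; IC50 by metabolic competence.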

[3] = Cytotoxicity against human BC cells by SRB assay; assay type: functional, cell-based
Human alphaherpesvirus 1 = assay: Antiviral activity against HSV1 infected in african green monkey Vero cells after 72 hrs by SRB assay; assay type: functional, organism-based; conditions: Human alphaherpesvirus 1, Vero
How it was run: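 HSV-1 (30 PFU) added to wells with test samples (final 20–50 µg/mL), then Vero cells plated at 1 × 10^5 cells/mL. Vero cells grown in MEM with 10% heat-inactivated FBS and antibiotics. Incubated 72 h at 37 °C, 5% CO2. Cells then fixed and stained, and OD read at 510 nm. Acyclovir was the reference.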

[4] = tested on: Mycobacterium tuberculosis; assay: Antimycobacterial activity against Mycobacterium tuberculosis H37Ra by microplate alamar blue assay; assay type: functional

Work on `C=C1CC[C@@H]2[C@@]3(C)CCC[C@@]2(C(=O)OC3)[C@@H]1CC(=O)c1ccoc1` yielded an IC50 [1] of 26 µg/mL (≈ 79.2 µM), an IC50 (Vero) greater than 50 µg/mL and an IC50 (KB) greater than 20 µg/mL. For the same compound, the IC50 [2] was 72 µg/mL (≈ 219 µM), the IC50 [3] was greater than 20 µg/mL and the IC50 (Human alphaherpesvirus 1) was greater than 20 µg/mL. The MIC [4] was 100 µg/mL (≈ 304 µM).

In the case of `Nc1nc2c(ncn2COCCO)c(=O)[nH]1` [ACYCLOVIR], the IC50 (Human alphaherpesvirus 1) is reported as 2 µg/mL (≈ 8.88 µM).

`Cc1c2ccncc2c(C)c2c1[nH]c1ccccc12` [ELLIPTECINE] gave an IC50 (Vero) of 0.4 µg/mL (≈ 1.62 µM), an IC50 (KB) of 0.1 µg/mL (≈ 0.406 µM) and an IC50 [3] of 0.1 µg/mL (≈ 0.406 µM).

Work on `NNC(=O)c1ccncc1` [ISONIAZID] yielded an MIC [4] of 0.04 µg/mL (≈ 0.292 µM).

Work on `NC[C@H]1O[C@H](O[C@H]2[C@H](O)[C@@H](O[C@H]3O[C@H](CO)[C@@H](O)[C@H](N)[C@H]3O)[C@H](N)C[C@@H]2N)[C@H](O)[C@@H](O)[C@@H]1O.O=S(=O)(O)O` [KANAMYCIN SULFATE] yielded an MIC [4] of 2 µg/mL.

In the case of `CO[C@@]12[C@H](COC(N)=O)C3=C(C(=O)C(C)=C(N)C3=O)N1C[C@@H]1N[C@@H]12` [MITOMYCIN], the IC50 [1] is reported as 3 µg/mL (≈ 8.97 µM) and the IC50 [2] is reported as 3 µg/mL (≈ 8.97 µM).

Compound `C=C1CC[C@@H]2[C@@]3(C)CCC[C@@]2(C(=O)OC3)[C@@H]1CCc1ccoc1` [POTAMOGETONIN] has an IC50 [1] of 15 µg/mL (≈ 47.7 µM), an IC50 (Vero) greater than 50 µg/mL and an IC50 (KB) greater than 20 µg/mL. The IC50 [2] was 22 µg/mL (≈ 70 µM), the IC50 [3] was greater than 20 µg/mL and the IC50 (Human alphaherpesvirus 1) was greater than 20 µg/mL. For the same compound, the MIC [4] was 100 µg/mL (≈ 318 µM).

`C=C1CC[C@@H]2[C@](C)(COC(C)=O)CCC[C@@]2(CO)[C@@H]1CCc1ccoc1` [POTAMOGETONOL] gave an IC50 [1] of 23 µg/mL (≈ 63.8 µM), an IC50 (Vero) of 28 µg/mL (≈ 77.7 µM) and an IC50 (KB) greater than 20 µg/mL. For the same compound, the IC50 [2] was 43 µg/mL (≈ 119 µM), the IC50 [3] was greater than 20 µg/mL and the IC50 (Human alphaherpesvirus 1) was 3 µg/mL (≈ 8.32 µM). For the same compound, the MIC [4] was 50 µg/mL (≈ 139 µM).

For `C=C1CC[C@@H]2[C@](C)(COC(C)=O)CCC[C@@]2(C=O)[C@@H]1CCc1ccoc1` [POTAMOGETONYDE], the IC50 [1] was 11 µg/mL (≈ 30.7 µM), the IC50 (Vero) was 31 µg/mL (≈ 86.5 µM) and the IC50 (KB) was greater than 20 µg/mL. The IC50 [2] was 30 µg/mL (≈ 83.7 µM), the IC50 [3] was greater than 20 µg/mL and the IC50 (Human alphaherpesvirus 1) was 8 µg/mL (≈ 22.3 µM). The MIC [4] was 100 µg/mL (≈ 279 µM).
